This is an account of results in ChEMBL document CHEMBL1142457, “Bisphosphonated fluoroquinolone esters as osteotropic prodrugs for the prevention of osteomyelitis” (Bioorg Med Chem, 2008).

Converted amounts (≈) assume the structure as drawn. The source made the active and inactive calls. The rule behind the calls is not given here. A value given as a limit tells only on which side of the number the result lay.

In data set [1] the test system is Serum. In words: Stability in 50% rat serum assessed as amount of parent drug released from cattle bone meal powder over 24 hrs. It is filed as ADME, cell-free. A digest of the protocol: (§1)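 Washed bone-powder-bound prodrug was resuspended in PBS or 50% (v/v in PBS) human or rat serum and kept 24 h at 37 °C. The supernatant was extracted with 5 volumes of methanol, centrifuged, dried, redissolved in PBS and read by fluorescence. Release was derived from the difference between bound prodrug and regenerated drug. Identity was checked by CLSI MIC.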

Data set [2] concerns Staphylococcus aureus. Kind of data set: Antibacterial activity against Staphylococcus aureus ATCC 13709 after 24 hrs by microdilution method. As to conditions: ATCC 13709, 24 h. It is filed as functional. The procedure, abridged:
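Broth microdilution MIC per CLSI M7-A7 against S. aureus ATCC 13709.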
Background: Dilution methods test growth across graded concentrations, often in twofold steps.

Data set [3] has as its system Serum. Kind of data set: Stability in 50% human serum assessed as amount of parent drug released from cattle bone meal powder over 24 hrs. The data set is classed as ADME, cell-free. The procedure, abridged:
as §1

A short description of data set [4]: Stability in phosphate buffer saline assessed as amount of parent drug released from cattle bone meal powder over 24 hrs. It is filed as ADME. The procedure, abridged: as §1
The subject of another data set is Bone. In words: Binding affinity to bone assessed as drug level bound to cattle bone meal powder by fluorescence assay. The data set is classed as tissue-based. More on the design: concentration or dose not given beside the values. The conditions noted are these: Bos taurus; Bone element. A digest of the protocol:
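Drug or prodrug was suspended with bone meal powder in PBS and held 1 h at 37 °C to bind, then centrifuged. The pellet was washed three times with PBS, and all supernatants were read by fluorescence (ex/em 280/465 nm). Bound fraction was taken as […] prodrug relative to total input.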

For data set [5], the system named is Staphylococcus aureus. Kind of data set: Protective effect against Staphylococcus aureus ATCC 13709-induced bone infection in CD rat at 15.8 mg/kg, iv administered as single dose 2 days before bacterial challenge. More on the design: dose 15.8 mg/kg. The data set is classed as functional, organism-based. The procedure, abridged: (§2)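 Female CD rats (57–70 days, n = 5/group) received a single IV bolus in 0.9% saline before infection. Under isoflurane, tibiae were injected with 0.05 ml 5% sodium morrhuate, then S. aureus ATCC 13709 (ca. 5 × 10⁵ CFU/rat). At 24 h, tibiae were milled and cultured quantitatively. Read-out was log CFU/g bone (mean, SD; detection limit 2 log), compared by Dunnett or Kruskal–Wallis.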

In data set [6] the test system is Staphylococcus aureus. Kind of data set: Protective effect against Staphylococcus aureus ATCC 13709-induced bone infection in CD rat at 17.3 mg/kg, iv administered as single dose 2 days before bacterial challenge. The data set is classed as functional, organism-based. Also noted: dose 17.3 mg/kg. The procedure, abridged: as §2
The test system of data set [7] is Staphylococcus aureus. In words: Protective effect against Staphylococcus aureus ATCC 13709-induced bone infection in CD rat at 10 mg/kg, iv administered as single dose.
The subject of data set [8] is Staphylococcus aureus. In words: Protective effect against Staphylococcus aureus ATCC 13709-induced bone infection in CD rat at 10 mg/kg, iv administered as single dose 2 days before bacterial challenge. The data set is classed as functional, organism-based. More on the design: dose 10 mg/kg. A digest of the protocol:
as §2

Data set [9] relates to Staphylococcus aureus. In words: Protective effect against Staphylococcus aureus ATCC 13709-induced bone infection in CD rat at 10 mg/kg, iv administered as single dose 24 hrs after bacterial challenge. It is filed as functional, organism-based. Also noted: dose 10 mg/kg.

As for `COc1c(N2CCNC(C)C2)c(F)cc2c(=O)c(C(=O)SCCCC(P(=O)(O)O)P(=O)(O)O)cn(C3CC3)c12` (centres undefined), the Activity amounted to 0.1% in the data set with Serum [1], 0.1% in the data set with Serum [3], 0.1% in [4] and 98.7% with Bone. In the data set on Staphylococcus aureus [2], the MIC (commonly the lowest concentration that inhibits growth of the organism) was over 4 µg/mL.
For the compound `COc1c(N2C[C@@H]3CCCN[C@@H]3C2)c(F)cc2c(=O)c(C(=O)OCCCCC(P(=O)(O)O)P(=O)(O)O)cn(C3CC3)c12`, the MIC in the data set with Staphylococcus aureus [2] was over 4 µg/mL. Moreover, the Activity was 0.01% in data set [4] and 92.7% in the data set with Bone.
`COc1c(N2C[C@@H]3CCCN[C@@H]3C2)c(F)cc2c(=O)c(C(=O)OCC(=O)NC(P(=O)(O)O)P(=O)(O)O)cn(C3CC3)c12`: the Activity in the data set with Serum [1] is 1.4%; in the data set with Serum [3], 1.4%; in data set [4], 1.2%; with Bone, 98.7%. Moreover, the minimum inhibitory concentration (MIC) in the data set on Staphylococcus aureus [2] was over 4 µg/mL. Besides, the result in the data set on Staphylococcus aureus [5] was Active.
With `COc1c(N2C[C@@H]3CCCN[C@@H]3C2)c(F)cc2c(=O)c(C(=O)OCC(=O)N(C)C(P(=O)(O)O)P(=O)(O)O)cn(C3CC3)c12`, the Activity in the data set on Serum [1] worked out at 0.7%; in the data set on Serum [3], 0.8%; in data set [4], 0.3%; with Bone, 97.3%. Besides, the MIC in the data set with Staphylococcus aureus [2] was over 4 µg/mL.
With `COc1c(N2CCNC(C)C2)c(F)cc2c(=O)c(C(=O)OCC(=O)NC(P(=O)(O)O)P(=O)(O)O)cn(C3CC3)c12` (centres undefined), the Activity in the data set with Serum [1] stood at 1.3%; in the data set with Serum [3], 1.6%; in [4], 2.7%; with Bone, 91%. Also, the MIC in the data set with Staphylococcus aureus [2] is over 4 µg/mL. In the data set with Staphylococcus aureus [6], the outcome was Active.
`COc1c(N2CCNC(C)C2)c(F)cc2c(=O)c(C(=O)O)cn(C3CC3)c12` (centres undefined) [GATIFLOXACIN] returned an MIC with Staphylococcus aureus [2] of 0.06 µg/mL (≈ 0.16 µM). The result in the data set on Staphylococcus aureus [7] and with Staphylococcus aureus [8] was inactive.
In turn, `COc1c(N2C[C@@H]3CCCN[C@@H]3C2)c(F)cc2c(=O)c(C(=O)O)cn(C3CC3)c12` [MOXIFLOXACIN] gave an MIC in the data set on Staphylococcus aureus [2] of 0.03 µg/mL (≈ 0.0747 µM). Besides, the outcome in the data set on Staphylococcus aureus [7], with Staphylococcus aureus [8] and with Staphylococcus aureus [9] was inactive.
`COc1c(N2CCNC(C)C2)c(F)cc2c(=O)c(C(=O)OCC(=O)Nc3ccc(CC(P(=O)(O)O)P(=O)(O)O)cc3)cn(C3CC3)c12` (centres undefined): the Activity in the data set with Serum [1] was found to be 0.6%; with Serum [3] it was 0.7%; in data set [4], 0.5%; in the data set on Bone, 88.9%. In the data set on Staphylococcus aureus [2], this compound gave an MIC of over 4 µg/mL.
`COc1c(N2C[C@@H]3CCCN[C@@H]3C2)c(F)cc2c(=O)c(C(=O)SCCCC(P(=O)(O)O)P(=O)(O)O)cn(C3CC3)c12`: the Activity in the data set with Serum [1] was determined as 0.1%; with Serum [3], 0.1%; in data set [4], 0.04%; with Bone it was 99.9%. In addition, in the data set on Staphylococcus aureus [2], the MIC was over 4 µg/mL.
On to `COc1c(N2C[C@@H]3CCCN[C@@H]3C2)c(F)cc2c(=O)c(C(=O)OCC(=O)Nc3ccc(CC(P(=O)(O)O)P(=O)(O)O)cc3)cn(C3CC3)c12`, for which the Activity is 1.3% with Serum [1], 1.2% in the data set with Serum [3], 0.6% in data set [4] and 97.2% in the data set on Bone. Besides, the MIC with Staphylococcus aureus [2] was over 4 µg/mL.
On the same counts, the results for `COc1c(N2CCNC(C)C2)c(F)cc2c(=O)c(C(=O)OCC(=O)N(C)C(P(=O)(O)O)P(=O)(O)O)cn(C3CC3)c12` (centres undefined) are 0.9%, 0.6%, 1.1%, 90.4% and over 4 µg/mL.
As to `COc1c(N2C[C@@H]3CCCN[C@@H]3C2)c(F)cc2c(=O)c(C(=O)SCC(=O)NC(P(=O)(O)O)P(=O)(O)O)cn(C3CC3)c12`, the Activity in the data set on Serum [1] turned out to be 0.4%; with Serum [3], 0.5%; in data set [4] it was 0.3%; in the data set with Bone, 99%. In the data set on Staphylococcus aureus [2], this compound had an MIC of over 4 µg/mL.
`COc1c(N2C[C@@H]3CCCN[C@@H]3C2)c(F)cc2c(=O)c(C(=O)OCCCC(P(=O)(O)O)P(=O)(O)O)cn(C3CC3)c12` yielded an MIC against Staphylococcus aureus [2] of over 4 µg/mL. In the data set on Bone, the Activity was 93.8%.
As for `COc1c(N2CCNC(C)C2)c(F)cc2c(=O)c(C(=O)OCC(=O)NCCCC[C@@H](NC(=O)COC(=O)c3cn(C4CC4)c4c(OC)c(N5CCNC(C)C5)c(F)cc4c3=O)C(=O)NC(P(=O)(O)O)P(=O)(O)O)cn(C3CC3)c12` (some centres undefined), the Activity was found to be 0.4% in the data set with Serum [1], 0.4% with Serum [3], 0.2% in [4] and 92.8% with Bone. Moreover, in the data set on Staphylococcus aureus [2], the MIC is over 4 µg/mL.
For the compound `COc1c(N2CCNC(C)C2)c(F)cc2c(=O)c(C(=O)Oc3ccc(C(P(=O)(O)O)P(=O)(O)O)cc3)cn(C3CC3)c12` (centres undefined), the Activity in the data set with Serum [1] was found to be 0.1%; with Serum [3] it was 0.1%; in [4], 0.2%; in the data set with Bone, 79.2%. The MIC in the data set on Staphylococcus aureus [2] is over 4 µg/mL.
